The array DNA melting data of Ke et al. (doi:10.1101/2024.01.08.574731)

Tests used:
[1] = folding enthalpy; higher = less favourable; fluorescence melt of hairpins on a sequencing array, two-state fit; conditions: sodium 0.088 M
Outline: (§1)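 Bootstrapped two-state fits yielded melting temperature and folding enthalpy for library hairpins. Cy3 fluorescence, with annealed Cy3 and quencher oligos, was imaged on a sequenced MiSeq flow cell in 50 mM Na-HEPES pH 8.0, 25 mM NaCl in 2.5 °C steps up to 60 °C, and normalised to pre-quench Cy3 and to control constructs. Four replicates were combined by inverse variance, and fitted temperatures were raised by 9.35 °C to match UV melts.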

[2] = melting temperature; fluorescence melt of hairpins on a sequencing array, two-state fit, raised by 9.35 °C to match UV melts; conditions: sodium 0.088 M
Outline: as §1

| Sequence | folding enthalpy [1] [kcal/mol] | Tm [2] [°C] |
| --- | --- | --- |
| GATCGGACGCCGATC ((((((...)))))) | -37.4 | 53.6 |
| GGTTACGAAAGTAGTACC ((((((....)))..))) | -14.8 | 34.8 |
| GATCGCCTATGCGATC ((((((....)))))) | -31.6 | 68.1 |
| GATCTGTGGCCAGATC ((((((....)))))) | -33.9 | 50.4 |
| GTGGAACGAAAGTTGCAC (((.(((....))).))) | -40.3 | 56.5 |
| GACCTCGGAAACGAGACC (..((((....))))..) | -11.8 | 26.1 |
| GCTACTCGAAAGAGCAGC (((.(((....))).))) | -37.7 | 49.6 |
| GGTGATGGAAACACCACC ((((.((....)).)))) | -23.8 | 46.6 |
| GATCTGGGAAACCGGATC ((((.((....)).)))) | -44.8 | 49.8 |
| GCGACTCGAAAGAGCGC (((.(((....)))))) | -32.7 | 60.4 |
| GTATTCCGAAAGGACTAC (((.(((....))).))) | -26.4 | 38.2 |
| GATCCATGGGTGGATC ((((((....)))))) | -41.4 | 54.4 |
| GCTGTTGGAAACAACGGC ((.((((....)))).)) | -39.8 | 54.3 |
| GAAGCGCCGAAAGGCTTC (((..(((....)))))) | -10.5 | 32.3 |
| GAAACACGAAAGTGCTTC (((.(((....))).))) | -22.5 | 43.8 |
| GATACCGAAAGGTTGATC ((((((....)))..))) | -13.6 | 31.4 |
| GATCTATTATAGATC ((((((...)))))) | -33.4 | 41.9 |
| GCGGAGCTCCGC ((((....)))) | -20.9 | 55.2 |
| CGTTTTCGGAAACGAACG (((..(((....)))))) | -12.1 | 37 |
| GATCGTGTTGACGATC ((((((....)))))) | -29.3 | 57.4 |
| GTCCGGGGAAACCTGGAC ((((.((....)).)))) | -36.6 | 55.5 |
| GGTAAACGAAAGTTACC (((.(((....)))))) | -25.6 | 46 |
| GCTATCGAAAGATAAGC ((((((....))).))) | -26.7 | 45 |

| Sequence | folding enthalpy [1] [kcal/mol] | Tm [2] [°C] |
| --- | --- | --- |
| GCAATCGCGAAAGCGTGC (((..(((....)))))) | -12.5 | 44 |
| GATCGACCGCTCGATC ((((((....)))))) | -45.2 | 51.7 |
| CGCTGCGGAAACGCTGCG (((.(((....))).))) | -30.7 | 69.2 |
| GAATGCGGAAACGCATTC (((((((....))))))) | -39.1 | 67.5 |
| GTACCCCGAAAGGGATAC (((.(((....))).))) | -19.6 | 46.1 |
| GCCTGGGGAAACCCAAGC ((.((((....)))).)) | -21.5 | 42.7 |
| GCTCTGGGAAACCAGAAC (.(((((....))))).) | -16.9 | 37.1 |
| GTTCGCGAAAGCGTAAC ((((((....))).))) | -13.8 | 48 |
| GTTCTCGAAAGAGGAAC ((((((....))).))) | -20.8 | 38.3 |
| GCCGACCGAAAGGTGGC (((.(((....)))))) | -34 | 62 |
| GGCGCCCGAAAGGGGCC (((.(((....)))))) | -17.2 | 67.4 |
| GATACTGGAAACAGTACC (.(((((....))))).) | -15.7 | 33.1 |
| GCACCGGCGAAAGCCTGC (((..(((....)))))) | -12.6 | 39.1 |
| GATCCAGGTTGGATC ((((((...)))))) | -41.9 | 50.7 |
| GATCCCGACGGGGATC ((((((....)))))) | -27.8 | 65.8 |
| CACCGGAAACGGTG (((((....))))) | -30 | 60.5 |
| GTGCCAGAAATGGCAC ((((((....)))))) | -36.7 | 67.8 |
| CGTGGCGGAAACGCGACG (((.(((....))).))) | -35.6 | 57.7 |
| CGATTGCGGAAACGCTCG (((..(((....)))))) | -15.9 | 33.5 |
| GATCCTATCGAGGATC ((((((....)))))) | -27.1 | 51.9 |
| GTTGAACGAAAGTTTAAC (((.(((....))).))) | -31.7 | 45.3 |
| GCGTTCGAAAGAACCCGC ((((((....)))..))) | -14.2 | 40.8 |
| GATCTGTACCCAGATC ((((((....)))))) | -36.4 | 47.5 |

| Sequence | folding enthalpy [1] [kcal/mol] | Tm [2] [°C] |
| --- | --- | --- |
| GTGCTTGGAAACAAGTAC ((.((((....)))).)) | -32.3 | 49.2 |
| GCTTGACGAAAGTCAGC (((.(((....)))))) | -23.5 | 55.6 |
| GTTACCCCGAAAGGGAAC (((..(((....)))))) | -16.5 | 32.9 |
| GAGGTTGGAAACAGTCTC (((..((....))..))) | -10.1 | 25.6 |
| GGTCTGGGAAACTGGACC ((((..(....)..)))) | -31.1 | 45.1 |
| GTCAAACGAAAGTTGAC (((.(((....)))))) | -26.5 | 49.7 |
| GCGCCAGGAAACCAGCGC ((((..(....)..)))) | -26.4 | 51.4 |
| CGGATCGGAAACGACCG (((.(((....)))))) | -28.2 | 49.8 |
| GTGTGCGAAAGCATCAC ((((((....))).))) | -21.9 | 54 |
| GCTATCGAAAGATCCAGC ((((((....)))..))) | -13.3 | 26.1 |
| GTGTCTGGAAACAGGTAC ((..(((....)))..)) | -11.4 | 30.1 |
| GTGGGAACGAAAGTTCAC (((..(((....)))))) | -34.3 | 54.9 |
| GATCAACTAGTTGATC ((((((....)))))) | -38.6 | 56.3 |
| CTGTTGAAAAACAG (((((....))))) | -23.7 | 42.3 |
| GTGTCCGGAAACGGACGC (.(((((....))))).) | -14.6 | 62.5 |
| GTCATCGAAAGATAAGAC ((((((....)))..))) | -21 | 31.6 |
| GATCTACATCTAGATC ((((((....)))))) | -30.7 | 36.8 |
| GAATACGAAAGTATTC ((((((....)))))) | -34.4 | 55.5 |
| GATTAACCGAAAGGTATC (((..(((....)))))) | -12.7 | 27.6 |
| GATCTGAAATCAGATC ((((((....)))))) | -36.1 | 45.1 |
| GCCGAGCGAAAGCCCTGC ((.(.((....)).).)) | -13.7 | 33.5 |
| GATATCGGAAACGACATC (((.(((....))).))) | -27.9 | 32.7 |
| GTGCTACGAAAGTAACAC (((.(((....))).))) | -32.7 | 46.7 |
